Assay results from different studies.
Each line is one published result; the experiments were not run side by side.
Target: Citron Rho-interacting kinase (CIT, Homo sapiens, UniProt O14578)

read-out | method | tested at | remaining binding [%] | SMILES
cell-free assay | competition with immobilised ligand | 0.1 µM | 100 | CS(=O)(=O)N1CCCC(NC(=O)[C@H](CCC2CCCCC2)NC(=O)c2ccc(CNC(=O)c3cnc4ccccn34)cc2)C1 (stereo partly shown)
cell-free assay | competition with immobilised ligand | 5 µM | 40 | COc1ncc2cc3ccccc3nc2c1C#N
binding | competition with immobilised ligand | 1 µM | 57 | O=C(c1ccc(Nc2nccc(-c3cc4ccccc4s3)n2)cc1)N1CCC(N2CCCC2)CC1
cell-free assay | competition with immobilised ligand | 1 µM | 100 | COc1cccc(CNC(=O)c2nc3scc(COCc4ccc(C(=O)O)cc4)c3c(=O)[nH]2)c1
binding | competition with immobilised ligand | 1 µM | 30 | O=C(c1ccc(Nc2ncc(Cl)c(-c3cc4ccccc4s3)n2)cc1)N1CCC(N2CCCC2)CC1
binding | competition with immobilised ligand | 1 µM | 65 | CCN1CCN(Cc2ccc(C(=O)Nc3ccc(C)c(Oc4ccc5c(c4)CC(=O)N5)c3)cc2C(F)(F)F)CC1
binding | – | 1 µM | 84 | c1cnn2ncc(-c3ccnc(N4CCC45COC5)n3)c2c1
binding | competition with immobilised ligand | 1 µM | 100 | O=C(NCC1CCOCC1)c1n[nH]cc1NC(=O)c1c(F)cccc1F
binding | – | 1 µM | 100 | CN(C)c1ncc(F)c(-c2cnn3ncccc23)n1
binding | competition with immobilised ligand | 1 µM | 100 | COc1cnc(Nc2cccc(S(N)(=O)=O)c2)nc1N1CCN(c2ccccc2)CC1
binding | – | 1 µM | 82 | CC1CCCN1c1nccc(-c2cnn3ncccc23)n1 (stereo not shown)
cell-free assay | competition with immobilised ligand | 0.1 µM | 68 | CNC(=O)c1ccc(Nc2ncc(C(F)(F)F)c(NCc3nccnc3N(C)S(C)(=O)=O)n2)cc1
binding | competition with immobilised ligand | 1 µM | 77 | O=C(NCCCN1CCOCC1)c1ccc(Nc2nccc(-c3cc4ccccc4s3)n2)cc1
cell-free assay | competition with immobilised ligand | 1 µM | 100 | C[C@@H](c1cccc(C#N)c1)n1cc(Cl)cc(C(N)=O)c1=N
binding | competition with immobilised ligand | 10 µM | 42 | c1cncc(-c2cccc(Nc3nccc(NC4CCCCC4)n3)c2)c1
binding | – | 1 µM | 82 | Cc1cnn2ncc(-c3ccnc(N(C)C)n3)c2c1
cell-free assay | competition with immobilised ligand | 1 µM | 99 | CCC(=O)N[C@H]1CC[C@@H](C(=O)N(C)c2ccc(-c3nc4ccccc4o3)cc2)C1
binding | – | 1 µM | 100 | N[C@H]1CCN(c2nccc(-c3cnn4ncccc34)n2)C1
binding | competition with immobilised ligand | 1 µM | 100 | CNC(=O)[C@@H]1CC[C@@H](n2c(-c3ccc4cnccc4c3)nc3ccc(C(=O)NCc4cccc(C(N)=O)c4)cc32)C1
